Assay outcomes from PubChem.
Most compounds without a hit are left out; they make up all but 2.5% or so of the library.
SENP6 block – blocks the human protease SENP6 | 1.8% of 330,000 active | inhibition, % at 10 µM | Q9GZR1 | Recombinant SENP6 catalytic domain, aminoluciferin luminescence | AID 2599;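 active means inhibition above about 50% at the single tested dose, limit read from the data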
SENP8 block-1 – inhibitors of human SENP8 protease; inhibition, % at 10 µM; 1.2% of 330,000 active; AID 2540; purified SENP8, Z-RLRGG-aminoluciferin cleavage, luminescence; in the data active means inhibition above about 50%
Target sequence (Q96LD8 whole entry, looked up): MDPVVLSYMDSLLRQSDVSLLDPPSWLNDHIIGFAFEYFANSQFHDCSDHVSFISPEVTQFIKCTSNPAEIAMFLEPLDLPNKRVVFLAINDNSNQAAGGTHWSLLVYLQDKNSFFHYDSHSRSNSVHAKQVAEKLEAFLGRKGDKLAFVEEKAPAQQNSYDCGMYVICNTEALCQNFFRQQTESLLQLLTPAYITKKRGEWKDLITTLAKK
SENP8 block-2 – inhibitors of human SENP8 protease | Q96LD8 | recombinant SENP8, Nedd8 substrate fluorescence | inhibition, % at 20 µM | 0.64% of 360,000 active | AID 602440; in the data active means inhibition mostly above about 40%, no sharp cut-off; inactive means mostly below about 27%
SENP7 block – SENP7 protease inhibition | AID 434973 | Q9BQF6 | inhibition, % at 5 µM | 1.5% of 330,000 active | recombinant SENP7, Z-RLRGG-aminoluciferin luminescence, 40 min;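 active means inhibition above about 50% at the single test dose, limit read from the data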
SENP1 inh – inhibitors of human SENP1 SUMO protease catalytic domain | AID 624204 | inhibition, % at 10 µM | recombinant SENP1 catalytic domain, CyPet-SUMO1-YPet FRET cleavage | 0.21% of 360,000 active | Q9P0U3;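 active means inhibition at least 30% at 10 µM, raw YFP signal under a set limit, fluorescence ratio 0.5 to 1.5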
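material = recombinant human SENP1 catalytic domain, His6-tagged | quantity = 20 pM enzyme | reagent = 25 nM SUMO1 FRET substrate | compound dosing = 10 µM single point, 0.5% DMSO | timing = 50 min enzyme reaction, room temperature, light-protected | detection = FRET, CFP and YFP emission | control set = no-enzyme low, enzyme-DMSO high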
SENP8 conf – confirmation of human SENP8 protease inhibitors; Recombinant SENP8, Z-RLRGG-aminoluciferin luminescence, 60 min; 40% of 6,200 active; shares compounds with SENP7 block; AID 488912; inhibition, % at 12.5 µM;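 active means mean inhibition across replicates above about 50%, limit read from the data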
SENP6 conf – confirmation of human SENP6 protease inhibitors; shares compounds with SENP7 block; recombinant SENP6, Z-RLRGG-aminoluciferin luminescence; inhibition, % at 12.5 µM; 58% of 6,200 active
SENP7 conf – human SENP7 inhibition, confirmed; 69% of 6,200 active; inhibition, % at 12.5 µM; shares compounds with SENP7 block; recombinant SENP7, Z-RLRGG-aminoluciferin luminescence, 40 min; AID 488917
Casp3 select – caspase-3 inhibition (SENP selectivity assay). inhibition, % at 12.5 µM. 60% of 6,200 active. shares compounds with SENP7 block. purified caspase-3, Z-DEVD-aminoluciferin luminescence, 60 min. AID 488918;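 active means mean inhibition above about 50%, limit read from the data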
Target sequence (P42574 28-227 limits assumed): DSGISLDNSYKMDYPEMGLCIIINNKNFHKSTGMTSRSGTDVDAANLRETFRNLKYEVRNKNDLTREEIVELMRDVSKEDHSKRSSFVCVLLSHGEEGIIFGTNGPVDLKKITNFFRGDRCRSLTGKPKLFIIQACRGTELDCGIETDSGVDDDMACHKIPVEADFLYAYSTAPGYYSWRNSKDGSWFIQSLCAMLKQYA
Luc interf – luminescence interference (SENP counter-screen) | inhibition, % at 12.5 µM | Pre-incubated SENP8/Z-RLRGG-aminoluciferin, luciferase luminescence interference | shares compounds with SENP7 block | AID 488919 | 39% of 6,200 active;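 active means mean inhibition above about 50% when retested at one dose, limit read from the data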
Numbers stand for hits.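 How the source made its calls, unless noted: active means mean inhibition above about 50% in the one-dose retest (limit read from the data); inactive means the rest.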

For O=C(CC1C(=O)NC2CCCCC2N1C(=O)c1ccc(F)cc1)Nc1ccccc1 (stereo not given) the results were SENP6 block inactive, SENP8 block-1 inactive, SENP8 block-2 inactive, SENP7 block inactive and SENP1 inh inactive.
COC(=O)c1ccc(OCC(=O)c2ccccc2)cc1 was read as SENP6 block inactive, SENP8 block-1 inactive, SENP8 block-2 inactive, SENP7 block 57.1, SENP1 inh inactive, SENP8 conf 52.1, SENP6 conf 51.0, SENP7 conf 84.2, Casp3 select 72.6 and Luc interf 61.5.
For COc1ccc(C(=O)COC(=O)c2n[nH]c3ccccc23)c(OC)c1 the results were SENP6 block 51, SENP8 block-1 inactive, SENP8 block-2 inactive, SENP7 block inactive, SENP1 inh inactive, SENP8 conf inactive, SENP6 conf inactive, SENP7 conf 69, Casp3 select inactive and Luc interf inactive.
For Cc1ccc(N2CC(C(=O)OCC(=O)Nc3c(C)cccc3C)CC2=O)cc1 (stereo not given) the results were SENP8 block-2 inactive and SENP1 inh inactive.
`Cc1ccc(-n2nc3ccc(NC(=O)C(C)C)cc3n2)cc1` gave SENP6 block 76, SENP8 block-1 inactive, SENP8 block-2 inactive, SENP7 block 80, SENP1 inh inactive, SENP8 conf inactive, SENP6 conf inactive, SENP7 conf inactive, Casp3 select inactive and Luc interf inactive.
CC(=O)Oc1ccc2cc(-c3ccccc3)c(=O)oc2c1 was read as SENP6 block 93, SENP8 block-1 86, SENP8 block-2 inactive, SENP7 block 85, SENP1 inh inactive, SENP8 conf inactive, SENP6 conf inactive, SENP7 conf 50, Casp3 select inactive and Luc interf inactive.
Screening N/C(=N\OC(=O)c1cccc(Br)c1)c1ccc(Br)cc1 returned SENP6 block inactive, SENP8 block-1 inactive, SENP8 block-2 inactive, SENP7 block inactive and SENP1 inh inactive.
For C=C(c1ccccc1)c1ccccc1N the results were SENP6 block inactive, SENP8 block-1 inactive, SENP8 block-2 inactive, SENP7 block inactive and SENP1 inh inactive.
Screening CN(C)C1CN(Cc2cn(Cc3ccc(Cl)cc3)nn2)S(=O)(=O)C1 (stereo not given) returned SENP8 block-2 inactive and SENP1 inh inactive.
CCCc1ccc(OCc2ccc(C(=O)O)o2)c(OC)c1 was read as SENP6 block 75, SENP8 block-1 69, SENP8 block-2 inactive, SENP7 block 54, SENP1 inh inactive, SENP8 conf 74, SENP6 conf 73, SENP7 conf 92, Casp3 select inactive and Luc interf 83.
CC(C)Oc1ccc(C(=O)Nc2nc3ccccc3[nH]2)cc1 was read as SENP6 block 97, SENP8 block-1 97, SENP8 block-2 inactive, SENP7 block 100, SENP1 inh inactive, SENP8 conf 91, SENP6 conf 99, SENP7 conf 103, Casp3 select 98 and Luc interf 68.
`Cc1ccc(-c2nnc(COC(=O)c3cccs3)o2)cc1` gave SENP6 block 78, SENP8 block-1 71, SENP8 block-2 inactive, SENP7 block 72, SENP1 inh inactive, SENP8 conf 80, SENP6 conf 78, SENP7 conf 94, Casp3 select 78 and Luc interf 69.
`Cc1ccc(N=Cc2c(O)c3ccccc3oc2=O)c(C)c1` gave SENP6 block inactive, SENP8 block-1 inactive, SENP8 block-2 inactive, SENP7 block 86, SENP1 inh inactive, SENP8 conf 53, SENP6 conf 52, SENP7 conf inactive, Casp3 select inactive and Luc interf inactive.
For CCCCOc1ccc(/C=C2/Sc3ccccc3C2=O)cc1 the results were SENP6 block inactive, SENP8 block-1 76.0, SENP8 block-2 inactive, SENP7 block 71.3, SENP1 inh inactive, SENP8 conf inactive, SENP6 conf inactive, SENP7 conf inactive, Casp3 select inactive and Luc interf inactive.
`Cc1ccc(/C=N/Nc2ccc(Cl)c(C(=O)O)c2)s1` gave SENP6 block 95.8, SENP8 block-1 83.7, SENP8 block-2 inactive, SENP7 block 83.7, SENP1 inh inactive, SENP8 conf 95.5, SENP6 conf 96.4, SENP7 conf 101.2, Casp3 select 50.5 and Luc interf 94.2.
For N=c1c2ccccc2nc2n1CCCCCCCCCCC2 the results were SENP6 block inactive, SENP8 block-1 inactive, SENP8 block-2 inactive, SENP7 block inactive and SENP1 inh inactive.
`N#CC(Cc1ccc(OC(F)F)cc1)c1nc2ccccc2[nH]1` (stereo not given) gave SENP6 block 93, SENP8 block-1 80, SENP8 block-2 inactive, SENP7 block 64, SENP1 inh inactive, SENP8 conf 92, SENP6 conf 91, SENP7 conf 100, Casp3 select 88 and Luc interf 91.
Screening O=C(COC(=O)Cc1ccc(Cl)cc1Cl)Nc1ccccc1OC(F)F returned SENP6 block inactive, SENP8 block-1 inactive, SENP8 block-2 inactive, SENP7 block inactive and SENP1 inh inactive.
CCCCCC(=O)Nc1cc(S(=O)(=O)N2CCOCC2)ccc1Oc1ccc(OCC)cc1 was read as SENP6 block inactive, SENP8 block-1 inactive, SENP8 block-2 inactive, SENP7 block inactive and SENP1 inh inactive.
For COc1ccc(S(=O)(=O)N2CCN(c3ccccn3)CC2)cc1[N+](=O)[O-] the results were SENP6 block 85.4, SENP8 block-1 inactive, SENP8 block-2 inactive, SENP7 block inactive, SENP1 inh inactive, SENP8 conf inactive, SENP6 conf inactive, SENP7 conf inactive, Casp3 select inactive and Luc interf inactive.
`CN(C)CCCN(C(=O)COc1ccc(Cl)cc1)c1nc2ccc(F)cc2s1` gave SENP6 block 54.7, SENP8 block-1 inactive, SENP8 block-2 inactive, SENP7 block inactive, SENP1 inh inactive, SENP8 conf inactive, SENP6 conf inactive, SENP7 conf inactive, Casp3 select inactive and Luc interf inactive.
`O=C(Nc1ccnn1C1CCN(CCCc2ccccc2)CC1)c1ccccc1Cl` gave SENP6 block inactive, SENP8 block-1 inactive, SENP8 block-2 inactive, SENP7 block inactive and SENP1 inh inactive.
